Bioassay records as filed in PubChem BioAssay.
M18AAP inhibitor – blocks P. falciparum M18 aspartyl aminopeptidase; hit rate 1.2% among 290,000; inhibition, % at 7.35 µM; AID 1822; recombinant PfM18AAP, H-Glu-NHMec fluorogenic cleavage;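 active = inhibition above the campaign mean inhibition over all tested compounds plus 3 SD, cut at about 28% in these data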;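 note: 0% = plate median of test compound wells and 100% = 2 mM ZnCl2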
Runt-SMMHC FRET – inhibitors of human RUNX1 Runt domain binding to CBFb-SMMHC; Cerulean-Runt/Venus-CBFb-SMMHC FRET ratio 530/480, 1 h; Q01196+Q13951; hit rate 0.74% among 220,000; inhibition, % at 20 µM;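 active = mean inhibition across duplicate retests at 20 µM reaching about 50%, limit read from the data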;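 note: 0% = DMSO wells and 100% = wells with excess untagged CBFb-SMMHC; inhibitors lower the FRET ratio by blocking Runt binding to CBFb-SMMHC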
RanGTP-Impb inh – disruptors of Ran-importin-beta complex formation – biochemical, FRET, CFP-Ran, YFP-importin-beta, homogeneous, primary screen; inhibition, % (test concentration not listed); cell-free CFP-Ran/YFP-importin-beta FRET ratio; hit rate 1.1% among 300,000;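 active = more than half of the replicate wells show a fall in the fluorescence ratio signal beyond about 16%, limit read from the data, passing the limit was not always enough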;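 note: 0% = DMSO wells and 100% = Ran loaded with GDP instead of GTP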
Runt-CBFb FRET – Runt domain-CBFb interaction inhibition | Q01196+Q13951 | hit rate 0.46% among 220,000 | Cerulean-Runt/Venus-CBFb FRET ratio 530/480, 1 h | inhibition, % at 20 µM;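 active = inhibition over about 50% at 20 µM in the single-dose screen, limit read from the data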;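 note: 0% = DMSO wells and 100% = excess unlabeled CBFb competitor control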
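Measured by: fluorescence energy transfer, 422 nm excitation, 530/480 nm emission; Assay system: Cerulean-Runt domain; Medium: Tris pH 7.5 buffer with BSA; Measure: loss of energy transfer signal; Controls: 5 µM unlabeled CBFb as full-inhibition high control; Incubation: protein complex preformed 1 h, compound exposure 1 h, room temperature, dark.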
Hck Nef HTS – human Hck-Nef kinase inhibition; P08631; Recombinant Hck-YEEI plus Nef, Z-Lyte FRET kinase assay; inhibition, % at 20 µM; hit rate 0.68% among 220,000; AID 463187;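 active = Hck-Nef kinase inhibition above about 50%, limit read from the data; inactive = inhibition below that limit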;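 note: 0% = DMSO with Hck plus Nef and 100% = Hck alone without Nef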
RBBP9 inhibitor – blocks human serine hydrolase RBBP9 | hit rate 0.2% among 220,000 | recombinant RBBP9, FP-Rh probe fluorescence polarization | O75884 | inhibition, % at 7.94 µM | AID 1515;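 active = inhibition above the campaign mean of all tested compounds plus 3 SD, cut at about 14% in these data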;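 note: plate controls were DMSO wells with RBBP9 for no effect and wells lacking RBBP9 protein for full effect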
Target sequence (O75884 whole entry, looked up): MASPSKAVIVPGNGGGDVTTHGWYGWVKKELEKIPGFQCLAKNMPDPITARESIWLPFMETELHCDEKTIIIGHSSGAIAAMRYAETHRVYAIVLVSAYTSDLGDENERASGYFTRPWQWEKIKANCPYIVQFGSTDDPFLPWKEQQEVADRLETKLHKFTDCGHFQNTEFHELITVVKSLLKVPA
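Test system: recombinant human RBBP9. Quantity: 2.5 µM RBBP9 dispensing solution, before mixing. Detection: FP readout at 525/598 nm. Reagent: Serine-hydrolase probe FP-Rh, 375 nM pre-mixing. Measure: % inhibition. Control set: DMSO-treated enzyme wells and wells lacking RBBP9. Buffer or medium: Tris-NaCl-Pluronic buffer, pH 8.0. Times: preincubation 30 min plus labeling 45 min at 25 °C.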
An asterisk follows results filed as active; / = no result shown. Shown are actives, neighbours in structure and some others; about 2.9% of the full set was active somewhere.

SMILES	M18AAP inhibitor	Runt-SMMHC FRET	RanGTP-Impb inh	Runt-CBFb FRET	Hck Nef HTS	RBBP9 inhibitor
O=C(CCC1CCCC1)NNC(=O)c1ccccc1O	/	/	3	/	/	/
COc1ccccc1N(C(=O)c1ccco1)C(C(=O)NC1CCCC1)c1ccc(N2CCOCC2)cc1 (stereo unspecified)	7	/	-2	/	/	/
Cc1ccc(CC(=S)N2CCOCC2)cc1	29*	2	6	27	-12	-1
O=C(NNc1c2ccccc2nc2ccccc12)c1ccccc1Cl	11	/	27*	/	/	/
Oc1c(CN2CCOCC2)cc(COCc2ccccc2)c2cccnc12	7	-4	4	-4	2	1
Oc1csc(Cc2nc(-c3ccccc3F)cs2)n1	12	-12	21*	5	13	4
Cc1cc(O)ccc1Nc1nc(-c2cccs2)cs1	11	19	0	44	57*	4
Cc1nc2nc(SCc3ccccc3)[nH]n2c(=O)c1CCC(C)C	2	/	-1	/	/	/
CCOc1cc(Br)c(Br)c(C=Nc2ccc(NC(C)=O)cc2)c1O	7	-20	-7	-5	63*	-1
COc1ccc2nc3cc(Cl)ccc3c(C#N)c2c1	1	29	51*	16	8	-5
CCCCN(CCCNC(=O)C1CCN(S(=O)(=O)CC)CC1)c1ccccc1	0	7	22*	2	0	3
O=C(Cc1ccc(Cl)c(Cl)c1)Nc1ccccc1N1CCCC1	4	/	4	/	/	/
Nc1nc(-c2cccnc2)nn1C(=O)c1ccc(F)cc1	-1	-2	-5	0	-152	7
COc1cc(OC)cc(-c2nnc(SCc3ccc(C(=O)O)cc3)o2)c1	-19	/	-1	/	/	/
S=c1[nH]nc(-c2ccco2)n1/N=C/c1ccccc1Cl	15	15	4	15	0	-8
CSc1cccc(-n2cc(-c3ccc4c(c3)OCO4)[nH]c2=O)c1	29*	-3	-3	2	3	-5
N#CCC(=O)N/N=C/c1cccc(Oc2ccccc2)c1	30*	-5	-1	2	7	-11
COc1cc(C(=O)N/N=C/c2coc3ccccc3c2=O)cc(OC)c1OC	30*	/	5	/	/	/
CCOc1ccc(-c2csc(NC(=O)CSCC(=O)O)n2)c2ccccc12	1	97*	0	27	16	-11
CCCN1CCC2(CC1)C(C#N)=C(N)Oc1c2sc2nc(C)cc(C)c12	2	12	26*	6	3	-5
COc1ccccc1C(=O)NCCC(=O)Nc1ccncc1	/	/	5	/	/	/
Cc1cc(C)n(C(=O)/C=C/c2cccs2)n1	3	1	1	2	9	-4
COCCn1c(=NC(=O)c2ccc3c(c2)OCO3)c(C#N)cc2c(=O)n3cccc(C)c3nc21	-25	118*	43*	105*	2	-7
CCOC(=O)c1ccc(Nc2c(OCC)c(=O)c2=O)cc1	3	6	-3	0	23	-6
CNC(=O)c1cc2c(=O)n3cc(C)ccc3nc2n(C(C)C)c1=N	1	41	181*	11	171*	-1
SMILES	M18AAP inhibitor	Runt-SMMHC FRET	RanGTP-Impb inh	Runt-CBFb FRET	Hck Nef HTS	RBBP9 inhibitor
CCOC(=O)c1sc(Nc2nc3ccc(OC)cc3s2)cc1C	2	62*	-1	6	4	-4
CCCc1cc(NCCCN2CCOCC2)n2c(nc3ccccc32)c1C#N	0	62	13	12	101*	9
O=C(NNC(=O)C12CC3CC(CC(C3)C1)C2)c1csc(N2CCOCC2)n1	/	/	8	/	/	/
COCCC(=O)N(Cc1ccc2c(c1)OCO2)C(C(=O)NC1CCCCC1)c1ccncc1 (stereo unspecified)	30*	1	4	-1	3	-4
CN(CC(=O)NCC(c1ccco1)N1CCCCC1)S(=O)(=O)c1ccc(Cl)cc1 (stereo unspecified)	/	/	1	/	/	/
CCN(CC(=O)Nc1ccc(NC(C)=O)cc1)C(=O)c1ccc2c(c1)S(=O)(=O)N=C1CCCCCN12	/	/	4	/	/	/
CCOC(=O)c1c[nH]c2nc(C)ccc2c1=O	0	30	24*	7	10	2
COc1cc(-c2ccc(NC(C)=O)c(OC)c2)ccc1NC(C)=O	-17	-2	2	1	10	-8
CCNC(=O)/C(C#N)=C/c1c(N2CCN(C)CC2)nc2c(C)cccn2c1=O	-1	/	-56	/	/	/
COc1cc(CNCCO)ccc1OCCc1ccccc1	0	/	0	/	/	/
CCOc1ccc(C2C(C#N)=C(N)SC(N)=C2C#N)c(OCC)c1	10	32	19*	15	5	-17
O=C(NCc1ccccc1Br)c1ccc2c(c1)OCCO2	2	/	2	/	/	/
Cc1ccc(-n2c(C)cc(/C=C3/SC(=O)N(CC(=O)N4CCOCC4)C3=O)c2C)nc1	0	-2	-2	-2	7	-6
Cn1nc(C(=O)NCc2ccccc2)c2c1-c1ccccc1S(=O)(=O)C2	-1	/	3	/	/	/
O=C(CC(C(=O)O)c1c[nH]c2ccccc12)c1ccccc1 (stereo unspecified)	4	3	42*	1	32	-6
CCOc1cccc2cc(-c3cn4cc(C)ccc4n3)c(=O)oc12	-9	-14	-1	-1	21	-7
CC1Sc2ccc(S(=O)(=O)CCC(=O)Nc3ccccn3)cc2NC1=O (stereo unspecified)	29*	/	-1	/	/	/
O=C(O)c1ccccc1C(=O)N(c1ccccc1)c1ccccc1	/	/	31*	/	/	/
CCOC(=O)N1CCC(NC(=O)CC2C(=O)NCCN2Cc2cccc(F)c2F)CC1 (stereo unspecified)	3	/	4	/	/	/
COc1cc([N+](=O)[O-])ccc1N/C=C/C(=O)c1cccs1	3	-6	26*	-48	3	-9
Cc1cc(NC(=O)CCC(=O)N(CC(=O)NCC2CCCO2)c2cccc(F)c2)no1 (stereo unspecified)	2	/	2	/	/	/
O=C(Cc1ccccc1)N/N=C/c1cc(Br)cc(Cl)c1O	7	92*	18*	28	5	-2
